# Hits are enriched below; roughly 2.1% of the tested compounds scored in any of these assays.
# ARFGAP1 inh = inhibitors of rat ARFGAP1; Q62848; Arfgap1-stimulated ARF1 GTP hydrolysis, GDP FP detection; inhibition, % at 16.5 µM; 360,000 tested, 0.26% active; AID 651572;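 active = inhibition above a per-plate limit, mean inhibition of low control wells plus 3 SD, cut at about 25% in these data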
# Target sequence (Q62848 1-136 limits assumed): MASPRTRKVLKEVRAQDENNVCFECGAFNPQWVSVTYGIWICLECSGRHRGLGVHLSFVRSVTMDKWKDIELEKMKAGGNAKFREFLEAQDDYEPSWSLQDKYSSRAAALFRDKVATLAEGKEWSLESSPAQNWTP
#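 Repeats: one replicate per compound; assay system: rat Arfgap1 catalytic domain, aa 1-136; times: enzyme reaction 120 min at 25 °C after 20 min preincubation; detection: FP of antibody-bound GDP Alexa 633 tracer, ex 620/em 688 nm; benchmarks: high control wells lacking Arfgap1, low control full reaction with DMSO; reagent: human ARF1(Δ1-17)-GTP substrate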
# ASAP1 GAP inh = inhibitors of human ASAP1 ArfGAP activity; AID 624377; 360,000 tested, 0.19% active; ASAP1-stimulated ARF1 GTP hydrolysis, GDP FP detection; inhibition, % at 16.5 µM; in the data active = inhibition above about 25%
# Mot1-301 SUMO = inhibitors of SUMOylation pathway: yeast Mot1-301 growth rescue; S. cerevisiae Mot1-301 growth rescue, ATP luminescence, 38.5C; percent above DMSO median, 100 means doubled; growth rescue, % at 18.8 µM; 320,000 tested, 1% active;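 active = every valid replicate shows activation above 250% relative to neutral control wells; inactive = the rest, any valid replicate at or below 250%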
# A3A deaminase = human APOBEC3A DNA deaminase inhibition; AID 493011; P31941; inhibition, % at 20 µM; recombinant A3A, FAM/TAMRA ssDNA deamination fluorescence; 330,000 tested, 0.41% active;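 active = at least 40% inhibition at 20 µM here, with at most 30% in a related deaminase screen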
# Statin myotox sup = suppressors of simvastatin-induced myotoxicity in C2C12 myotubes; 330,000 tested, 0.78% active; AID 602340; ATP luminescence, 48 h; scaled: DMSO 0, geranylgeraniol control 100; rescue of ATP level, % at 7.49 µM;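 active = mean ATP rescue above about 67%, or every replicate alone reaching that limit, limit read from the data, passing the limit was not always enough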;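 also: myotubes were challenged with 10 µM simvastatin during compound exposure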
# A3G deaminase = inhibitors of human APOBEC3G DNA deaminase. 330,000 tested, 0.28% active. Q9HC16. recombinant A3G, ssDNA deamination FAM/TAMRA fluorescence. inhibition, % at 20 µM;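 active = inhibition of at least 40% at 20 µM, with no more than 30% in the related APOBEC3A deaminase screen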
# Target sequence (Q9HC16 whole entry, looked up): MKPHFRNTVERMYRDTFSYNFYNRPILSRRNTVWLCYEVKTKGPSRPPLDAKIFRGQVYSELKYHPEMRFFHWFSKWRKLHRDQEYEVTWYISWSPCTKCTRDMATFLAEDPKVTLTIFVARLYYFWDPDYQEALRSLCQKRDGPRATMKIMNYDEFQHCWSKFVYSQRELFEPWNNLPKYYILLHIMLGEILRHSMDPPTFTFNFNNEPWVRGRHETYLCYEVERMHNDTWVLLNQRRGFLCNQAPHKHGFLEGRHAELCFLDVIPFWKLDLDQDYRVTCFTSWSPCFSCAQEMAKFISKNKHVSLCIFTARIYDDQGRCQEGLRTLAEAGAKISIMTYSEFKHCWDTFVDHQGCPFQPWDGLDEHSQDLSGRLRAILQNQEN
# A number is an active result; – = inactive; · = not tested or not shown.
SMILES,ARFGAP1 inh,ASAP1 GAP inh,Mot1-301 SUMO,A3A deaminase,Statin myotox sup,A3G deaminase
CCOC(=O)c1cnc(-c2cccc(OC)c2)[nH]c1=O,–,–,–,–,–,–
O=C(N1CCCCCC1)N1CCN(S(=O)(=O)N2CCCCC2)CC1,–,–,–,–,100.7,–
CC(C)c1ccc(/C=C2\SC(N3CCCC3)=NC2=O)cc1,–,–,–,–,·,–
C[C@H]1CN([C@@H](C)CO)C(=O)c2cc(-c3ccccc3F)cnc2O[C@@H]1CN(C)C(=O)C1CC1,·,·,·,·,–,·
O=C(CCN1C(=O)/C(=C/c2ccccc2)SC1=S)Nc1ccccn1,–,–,–,–,93,–
O=C(NC1CCCC1)[C@H]1[C@H](CO)[C@H]2Cn3c(ccc(C4=CCCC4)c3=O)[C@@H]1N2C(=O)c1ccccc1,·,·,·,·,–,·
CCCCC1(CC)C(=O)NC(=O)NC1=Nc1ccc(OC)cc1 (stereo not given),–,–,–,–,–,–
O=C(O)c1sc2cc(C(F)(F)F)cnc2c1-c1ccccc1,–,25,–,–,–,–
COc1ccc(NC(=O)N(C)C[C@H]2Oc3c(NS(=O)(=O)c4cccs4)cccc3C(=O)N([C@@H](C)CO)C[C@H]2C)cc1,·,·,·,·,88,·
COc1cccc(S(=O)(=O)Nc2ccc3c(c2)[C@H]2C[C@@H](CC(=O)NCc4ccccc4F)O[C@@H](CO)[C@H]2O3)c1,·,·,·,·,–,·
COc1ccc(CN2CCC2(C)C(=O)Nc2cccc(NS(C)(=O)=O)c2)c2ccccc12 (stereo not given),–,–,·,·,–,·
COc1ccc(C(=O)N2CCC(C(=O)NCc3ccccn3)CC2)cc1,–,–,–,–,114,–
Cc1cc(N=O)c(C)cc1O,–,–,·,·,–,·
C[C@@H](O)C#Cc1ccc([C@@H]2[C@@H](CO)N3CCCCN(S(=O)(=O)Cc4ccccc4)C[C@H]23)cc1,·,·,·,·,–,·
COc1ccc(CCNC(=O)C2CCN(C(=O)c3ccc([N+](=O)[O-])cc3)CC2)cc1,–,–,314,–,–,–
C[C@H](CO)N1C[C@H](C)[C@@H](CN(C)CC2CCCC2)Oc2cc(C3=CCCCC3)ccc2S1(=O)=O,·,·,·,·,–,·
COc1cccc(/C=N\NC(=O)c2cc(OCC(F)(F)F)ccc2OCC(F)(F)F)c1,–,–,–,–,124,–
CC1CCc2nc(NC(=O)CN3CCOCC3)sc2C1 (stereo not given),–,–,–,–,–,–
CCCNC(=O)Nc1ccc2c(c1)C(=O)N(C)[C@@H]1CC[C@@H](CC(=O)O)O[C@@H]1CO2,·,·,·,·,–,·
COCC(=O)N[C@H]1C=C[C@H](CC(=O)NCc2ccc(Cl)cc2)O[C@H]1CO,·,·,·,·,–,·
O=C(Oc1ccc(C(=S)N2CCOCC2)cc1Br)c1ccccc1F,–,–,–,–,149,–
COc1cc(C(O)c2nc3ccccc3n2C(C)C)cc(OC)c1OC (stereo not given),–,–,–,–,–,–
Cc1c(C)c2c(OCC(=O)N3CCC(C(N)=O)CC3)cc3c(c2oc1=O)CCC(C)(C)O3,–,–,610,–,–,–
O=C(COc1ccccc1)N1CCN(c2nnc(-c3ccccc3)c3ccccc23)CC1,–,–,–,–,79,–
COc1ccccc1NC(=O)CSc1nc2ncccc2[nH]1,–,–,–,–,–,–
SMILES,ARFGAP1 inh,ASAP1 GAP inh,Mot1-301 SUMO,A3A deaminase,Statin myotox sup,A3G deaminase
CCOc1ccc(/C=N/n2cc(-c3ccccc3)[nH]c2=S)cc1,–,–,·,–,–,–
COc1ccccc1C(=O)N1C[C@@H]2[C@H](c3ccccc31)[C@@H](CO)N2C(=O)Nc1ccccc1,·,·,·,·,–,·
N#CCc1c(C#N)c(N)nc(N2CCN(S(=O)(=O)c3ccccc3)CC2)c1C#N,–,–,–,–,84,–
C[C@@H]1CN([C@@H](C)CO)C(=O)c2cc(NS(C)(=O)=O)ccc2O[C@H]1CN(C)S(=O)(=O)c1cn(C)cn1,·,·,·,·,–,·
CO[C@@H]1CN(C)C(=O)c2cc(NC(=O)NC(C)C)ccc2OC[C@H](C)N(C(=O)C2CCC2)C[C@@H]1C,·,·,·,·,–,·
CO[C@H]1CN(C)C(=O)c2ccc(NC(=O)c3ccccc3F)cc2OC[C@H](C)N(C(C)=O)C[C@@H]1C,·,·,·,·,–,·
COC(=O)C1=C(C)NC(C)=C(C(=O)OC)C1C1CC=CCC1 (stereo not given),–,–,–,–,123,–
O=S(=O)(c1ccccc1)c1nc(-c2ccco2)oc1N1CCCCCC1,–,–,–,–,105,–
COC(=O)c1sc2cc(C(F)(F)F)cnc2c1-c1ccccc1,–,–,–,–,–,–
C[C@@H]1CN([C@H](C)CO)C(=O)c2cc(C#C[C@@H](C)O)cnc2O[C@@H]1CN(C)C(=O)c1ccccc1,·,·,·,·,–,·
COc1ccc(N(C(=O)c2ccn[nH]2)C(C(=O)NC(C)(C)C)c2ccc(F)cc2)cc1 (stereo not given),–,–,–,–,88,–
O=C(c1ccc(CN2CCOCC2)cc1)N1CCN(c2cccc(Cl)c2)CC1,–,–,–,–,103,–
COc1ccc(NC(=O)NCc2ccccn2)cc1,–,–,–,–,109.7,–
Oc1ccc(-c2csc(Nc3ccc4c(c3)OCO4)n2)c(O)c1,–,–,·,·,132,·
Cc1ccc(C(=O)NCC2(c3ccccc3)CCCC2)cc1,–,–,–,–,121.0,–
C[C@H](CO)N1C[C@H](C)[C@@H](CN(C)C(=O)Nc2ccccc2)Oc2ccc(NC(=O)NC3CCCCC3)cc2CC1=O,·,·,·,·,–,·
N#CC1CN(C(c2ccccc2)c2ccccc2)C1,–,–,·,–,107,–
CN(C)S(=O)(=O)c1ccc(N2CCCC2)c(C(=O)Nc2ccc(C(N)=O)cc2)c1,–,–,261,–,–,–
C[C@@H]1CCCCO[C@H](CN(C)Cc2ccncc2)[C@H](C)CN([C@H](C)CO)C(=O)c2cc(NC(=O)Nc3ccc(F)cc3)ccc2O1,·,·,·,·,–,·
Cc1noc(C)c1S(=O)(=O)Nc1ccc2c(c1)CC(=O)N([C@@H](C)CO)C[C@@H](C)[C@@H](CN(C)C(=O)NC1CCCCC1)O2,·,·,·,·,–,·
C#CCOCCOCCOCCNc1nc(N2CCN(C(=O)CCCCCCCCCCNC(=O)Cn3cc(C[C@@H](C)O)nn3)CC2)nc(N2CCN(C(=O)CCCCCCCCCCNC(=O)[C@@H]([C@H](C)O)n3cc(C)nn3)CC2)n1,·,·,–,–,106,–
COc1cc(/C=N/NC(=O)c2ccc(CN3C(=O)c4cccc5cccc3c45)cc2)cc(OC)c1O,–,–,–,–,87,–
NC(=O)c1cc2c(s1)-c1cc(Cl)ccc1SC2,–,–,351,–,–,–
O=C1c2ccccc2NC(c2cccc(F)c2)N1Cc1ccccc1 (stereo not given),–,–,–,–,–,–
